According to ChEMBL document CHEMBL4513216, “Probing the Open Global Health Chemical Diversity Library for Multistage-Active Starting Points for Next-Generation Antimalarials” (ACS Infect Dis, 2020):

Assay: Toxicity liver stage against HepG2, at 10uM
Format: cell-based
Design: test concentration 10 uM, cell line HepG2-A16-CD81EGFP
Conditions: human, HepG2-A16-CD81EGFP cells; read-out: INHIBITION
Outline: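 Uninfected HepG2-A16-CD81EGFP cells, 3 × 10^3 per well, 1536-well, plated on prespotted compound at 10 μM final, parasite-free screening media added to match infected plates; puromycin 10 μM positive, DMSO 0.5% negative; run in parallel with 48 h PbLuc assay at 37 °C, 5% CO2; viability by CellTiter-Glo luminescence, normalized to controls.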

Row | SMILES | cytotoxicity at 10 µM [%]
1 | CN(C)[C@H]1C[C@@H](Cc2cc(CO)on2)C1(C)C | 0.994
2 | COCCN1C(=O)CO[C@H]2CN(Cc3ccccc3OC)C[C@H]21 | -1.52
3 | O=C1NC[C@H]2CN(Cc3ccccn3)CCN12 | -2.4
4 | CNC(=O)c1csc(-c2cccnc2)n1 | 3.19
5 | CC(C)(O)CN1CCC(=O)N(Cc2ccco2)Cc2cc(F)ccc21 | -3.66
6 | O=C(COc1coc(CN2CCCCC2)cc1=O)Nc1cccc(Cl)c1 | -1.89
7 | N#Cc1cccc(C(=O)N2CCn3c(Cn4cncn4)cnc3C2)c1 | 7.42
8 | Cc1nn(C)c2c(N(C)Cc3cccs3)nc(C3CC3)nc12 | -126
9 | Cc1cccc2c1cnn2CCCNC(=O)c1cnn(C)c1 | 6.75
10 | COc1ccc2nc(C3CC3)cc(C(=O)NCCc3nnc[nH]3)c2c1 | 0.867
11 | CCCNc1nc(CS(=O)(=O)c2ccccc2)cs1 | 0.939
12 | CC(O)CN1CCC(CNCCOCC(F)(F)F)CC1 (stereo unspecified) | 4.91
13 | CN(C)Cc1nc(C(C)(C)NC(=O)c2cccc3ccccc23)no1 | -1.8
14 | CN(CC(=O)NC(N)=O)CC1(c2ccc(Br)cc2)CC1 | 0.913
15 | COc1cc(OC)cc(N2CCC(NCc3ccsc3)C2=O)c1 (stereo unspecified) | 0.347
16 | Cc1ccccc1CN(Cc1ccccn1)C(=O)CNS(C)(=O)=O | 1.48
17 | CCC(C)(NCC(=O)NC(=O)NC)c1nccs1 (stereo unspecified) | 7.77
18 | O=C(NCc1ccccc1CN1CCCC1)Nc1nncs1 | 6.13
19 | c1cc(CNCc2ccnc(N3CCCC3)c2)c2c(c1)OCO2 | 3.21
20 | CCc1ncc2c(n1)CN(C(C(N)=O)c1ccccc1)CC2 (stereo unspecified) | -2.35
21 | CCn1c(CN(C)C(=O)c2ccc(N(C)C)nc2)nc2ccccc21 | 0.0894
22 | O=C(NS(=O)(=O)c1cnn(-c2ccccc2F)c1)c1ccoc1 | -5.2
23 | COC(=O)N1CCC(NC(=O)N2CCCC2c2ccsc2)CC1 (stereo unspecified) | 10.5

Row | SMILES | cytotoxicity at 10 µM [%]
24 | Cc1nn(C)c(C)c1CC(C)NC(=O)NCc1ccn(C(C)C)n1 (stereo unspecified) | -1.54
25 | CC1C(=O)NCCN1CCOc1ccc(C#N)cc1 (stereo unspecified) | 2.29
26 | O=C(Nc1ccc(-c2nnc[nH]2)cc1)C1CCN1Cc1ccccc1 (stereo unspecified) | 9.73
27 | Cc1nc2c(c(C)c1CC(=O)Nc1ccc(Cl)cc1)c(=O)[nH]n2C | -2.85
28 | CCN(CC1CN(Cc2ncc(C)o2)CCO1)c1cccnn1 (stereo unspecified) | -0.343
29 | Cn1ccnc1CNC(=O)N(CCCO)C1CCCc2ccccc21 (stereo unspecified) | -6.19
30 | CCN1CC2(CC1=O)CN(C(C)=O)CCN(C(=O)NC(C)C)C2 (stereo unspecified) | 8.95
31 | CC(c1cccc(-c2ncccc2F)c1)N(C)C (stereo unspecified) | -19.4
32 | O=C1N(CCCc2ccccc2)CCCC12CCN(C(CO)CO)C2 (stereo unspecified) | -4.14
33 | Cc1ccc(NC2CCN(C(=O)c3cncnc3C)CC2)nn1 | -3.04
34 | CCc1nc(C2CCCN2C(=O)c2csc(NC(C)=O)n2)no1 (stereo unspecified) | -5.12
35 | OCc1ccccc1CNCC1CNc2ccnn2C1 (stereo unspecified) | -11.9
36 | O=C(NCCCn1nc2ccccn2c1=O)Nc1ccc(F)cc1F | -7.43
37 | O=C(c1cc2cc(F)ccc2[nH]1)N1CCC(Nc2ccc(F)cc2)CC1 | -7.36
38 | COc1ccc(CNC(=O)NCc2c(C)cc(C)[nH]c2=O)cc1 | -3.22
39 | Cn1ccnc1N1CCN(C(=O)Cc2ccc(Cl)cc2)CC1 | 5.73
40 | CNC(=O)CN1CCOCC2(CCCN(Cc3ccsc3)C2)C1 (stereo unspecified) | 2.61
41 | Cn1cc(CN2CCc3c(CNC(=O)C4CC4)cncc3C2)cn1 | -5.43
42 | O=C(N[C@@H]1CN(Cc2cccs2)[C@@H]2CCCO[C@@H]21)c1cscn1 | -4.6
43 | COc1cc(C(=O)N2CC3(CCNCC3)c3cc(Cl)ccc32)ccn1 | 52.8
44 | COCc1nn(C)c2c1CCN(Cc1cnn(C)c1)C2 | -4.37
45 | COCC1CN(S(=O)(=O)N(C)C)Cc2cnn(CC3CCCC3)c21 (stereo unspecified) | 12.4
46 | COc1cc(C2CC(=O)c3c(O)cc(O)cc3O2)ccc1O (stereo unspecified) | -0.537
